# ChEMBL document CHEMBL1152560, “Substituted 2-arylbenzothiazoles as kinase inhibitors: hit-to-lead optimization” (Bioorg Med Chem, 2009)
# What was measured:
# [1] = molecular target: T1, Serine/threonine-protein kinase NLK (Homo sapiens) (UniProt Q9UBE8); assay: Residual activity of NLK at 10 uM by microplate scintillation counting
# T1 sequence (whole entry): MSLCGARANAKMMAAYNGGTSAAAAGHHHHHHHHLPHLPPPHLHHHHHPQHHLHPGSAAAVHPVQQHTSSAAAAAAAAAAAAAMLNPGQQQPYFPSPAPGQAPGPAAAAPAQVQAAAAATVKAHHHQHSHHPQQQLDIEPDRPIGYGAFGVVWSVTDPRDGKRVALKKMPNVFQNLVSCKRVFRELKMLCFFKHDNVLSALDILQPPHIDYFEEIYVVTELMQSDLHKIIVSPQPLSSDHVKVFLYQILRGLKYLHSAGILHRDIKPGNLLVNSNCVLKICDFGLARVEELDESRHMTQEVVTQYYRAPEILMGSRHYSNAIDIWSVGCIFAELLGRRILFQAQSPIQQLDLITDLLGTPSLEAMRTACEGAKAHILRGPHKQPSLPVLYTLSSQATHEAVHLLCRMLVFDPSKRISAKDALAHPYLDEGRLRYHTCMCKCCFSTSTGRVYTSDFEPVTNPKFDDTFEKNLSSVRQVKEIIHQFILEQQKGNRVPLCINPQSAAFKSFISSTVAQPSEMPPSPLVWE
# [2] = molecular target: T2, Serine/threonine-protein kinase Nek3 (Homo sapiens) (UniProt P51956); assay: Residual activity of NEK3 at 1 uM by microplate scintillation counting
# T2 sequence (whole entry): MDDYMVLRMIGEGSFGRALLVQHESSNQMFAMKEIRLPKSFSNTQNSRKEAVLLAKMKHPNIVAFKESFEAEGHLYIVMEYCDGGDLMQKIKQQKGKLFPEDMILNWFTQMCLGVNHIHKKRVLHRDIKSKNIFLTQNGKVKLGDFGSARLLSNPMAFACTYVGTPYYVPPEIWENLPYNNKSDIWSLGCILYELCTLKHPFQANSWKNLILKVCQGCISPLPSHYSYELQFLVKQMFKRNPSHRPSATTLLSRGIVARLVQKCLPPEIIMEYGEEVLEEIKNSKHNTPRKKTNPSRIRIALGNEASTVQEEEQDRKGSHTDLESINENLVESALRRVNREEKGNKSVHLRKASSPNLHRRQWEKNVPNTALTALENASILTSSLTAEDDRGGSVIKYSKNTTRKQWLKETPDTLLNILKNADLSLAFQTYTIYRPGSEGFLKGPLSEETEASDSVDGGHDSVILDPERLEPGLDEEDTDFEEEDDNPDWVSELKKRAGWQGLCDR
# [3] = molecular target: Vascular endothelial growth factor receptor 3 (Homo sapiens, UniProt P35916); assay: Inhibition of VEGFR3 by microplate scintillation counting
# Chain of Vascular endothelial growth factor receptor 3 (P35916 whole entry): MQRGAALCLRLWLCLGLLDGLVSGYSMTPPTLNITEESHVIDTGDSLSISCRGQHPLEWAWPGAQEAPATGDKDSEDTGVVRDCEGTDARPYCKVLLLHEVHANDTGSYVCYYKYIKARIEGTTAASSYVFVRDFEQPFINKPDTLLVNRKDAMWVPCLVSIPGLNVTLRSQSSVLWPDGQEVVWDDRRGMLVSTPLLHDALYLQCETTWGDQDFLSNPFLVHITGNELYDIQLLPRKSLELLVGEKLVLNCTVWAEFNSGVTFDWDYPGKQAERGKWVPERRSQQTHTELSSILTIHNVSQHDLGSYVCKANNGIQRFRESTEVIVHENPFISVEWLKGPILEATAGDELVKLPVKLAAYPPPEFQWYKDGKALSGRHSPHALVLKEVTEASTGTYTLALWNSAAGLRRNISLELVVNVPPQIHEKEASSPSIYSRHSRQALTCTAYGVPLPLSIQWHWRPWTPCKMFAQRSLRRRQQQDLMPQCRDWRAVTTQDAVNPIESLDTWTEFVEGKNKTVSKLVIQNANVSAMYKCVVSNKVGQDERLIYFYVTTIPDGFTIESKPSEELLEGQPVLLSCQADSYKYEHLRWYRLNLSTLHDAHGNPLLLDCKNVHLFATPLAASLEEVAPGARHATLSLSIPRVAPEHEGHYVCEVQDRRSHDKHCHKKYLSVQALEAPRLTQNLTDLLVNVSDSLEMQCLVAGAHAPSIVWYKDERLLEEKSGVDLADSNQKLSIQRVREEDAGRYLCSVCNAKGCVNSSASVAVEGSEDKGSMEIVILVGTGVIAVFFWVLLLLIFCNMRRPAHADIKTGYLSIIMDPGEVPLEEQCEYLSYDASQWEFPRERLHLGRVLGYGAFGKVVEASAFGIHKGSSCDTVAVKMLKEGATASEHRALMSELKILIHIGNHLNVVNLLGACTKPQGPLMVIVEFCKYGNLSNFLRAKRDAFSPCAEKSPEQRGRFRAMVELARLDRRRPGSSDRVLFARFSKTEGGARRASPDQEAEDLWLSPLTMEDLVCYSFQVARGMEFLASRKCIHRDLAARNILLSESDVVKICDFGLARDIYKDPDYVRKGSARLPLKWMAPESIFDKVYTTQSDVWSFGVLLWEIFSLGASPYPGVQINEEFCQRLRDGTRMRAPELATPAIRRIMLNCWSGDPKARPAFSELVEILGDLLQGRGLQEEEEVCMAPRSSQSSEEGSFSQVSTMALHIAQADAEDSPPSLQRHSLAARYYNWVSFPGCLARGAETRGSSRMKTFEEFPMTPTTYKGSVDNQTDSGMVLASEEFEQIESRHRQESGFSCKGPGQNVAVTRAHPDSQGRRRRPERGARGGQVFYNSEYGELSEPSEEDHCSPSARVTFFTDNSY
# In short: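 Radiometric FlashPlate assay using recombinant kinase (10–200 ng/well) with poly(Glu,Tyr)4:1 substrate. Buffer: 60 mM HEPES-NaOH pH 7.5, 3 mM MgCl2, 3 mM MnCl2, 3 µM orthovanadate, 1.2 mM DTT, PEG 20000, 1 µM [γ-33P]-ATP. Run 80 min at 30 °C, stopped with H3PO4, and 33P incorporation counted.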
# [4] = molecular target: Tyrosine-protein kinase Fes/Fps (Homo sapiens) (UniProt P07332); assay: Residual activity of FES at 10 uM by microplate scintillation counting
# Chain of Tyrosine-protein kinase Fes/Fps (Homo sapiens) (P07332 whole entry): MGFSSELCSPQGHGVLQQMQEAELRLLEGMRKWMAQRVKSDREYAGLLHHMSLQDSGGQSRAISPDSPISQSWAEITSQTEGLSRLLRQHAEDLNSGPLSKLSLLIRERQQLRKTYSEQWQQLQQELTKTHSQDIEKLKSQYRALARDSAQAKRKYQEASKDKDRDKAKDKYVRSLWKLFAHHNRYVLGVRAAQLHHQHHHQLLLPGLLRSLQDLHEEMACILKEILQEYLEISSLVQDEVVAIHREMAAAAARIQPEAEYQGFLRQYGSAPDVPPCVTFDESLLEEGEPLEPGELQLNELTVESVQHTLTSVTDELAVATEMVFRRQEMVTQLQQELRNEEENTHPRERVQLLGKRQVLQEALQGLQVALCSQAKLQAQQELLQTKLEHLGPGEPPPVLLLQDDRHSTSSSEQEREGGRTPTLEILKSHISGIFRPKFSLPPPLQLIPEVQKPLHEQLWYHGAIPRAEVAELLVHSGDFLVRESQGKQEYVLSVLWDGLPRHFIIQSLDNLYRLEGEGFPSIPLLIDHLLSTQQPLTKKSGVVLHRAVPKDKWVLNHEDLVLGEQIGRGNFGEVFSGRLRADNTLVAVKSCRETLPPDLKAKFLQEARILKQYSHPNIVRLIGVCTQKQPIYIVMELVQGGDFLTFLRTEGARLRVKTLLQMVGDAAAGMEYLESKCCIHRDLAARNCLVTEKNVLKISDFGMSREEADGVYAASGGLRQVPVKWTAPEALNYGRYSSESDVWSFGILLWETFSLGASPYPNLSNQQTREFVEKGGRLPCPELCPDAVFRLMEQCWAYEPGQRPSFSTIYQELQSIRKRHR
# [5] = molecular target: Serine/threonine-protein kinase Chk2 (Homo sapiens) (UniProt O96017); assay: Residual activity of CHK2 at 0.1 uM by microplate scintillation counting
# Chain of Serine/threonine-protein kinase Chk2 (Homo sapiens) (O96017 whole entry): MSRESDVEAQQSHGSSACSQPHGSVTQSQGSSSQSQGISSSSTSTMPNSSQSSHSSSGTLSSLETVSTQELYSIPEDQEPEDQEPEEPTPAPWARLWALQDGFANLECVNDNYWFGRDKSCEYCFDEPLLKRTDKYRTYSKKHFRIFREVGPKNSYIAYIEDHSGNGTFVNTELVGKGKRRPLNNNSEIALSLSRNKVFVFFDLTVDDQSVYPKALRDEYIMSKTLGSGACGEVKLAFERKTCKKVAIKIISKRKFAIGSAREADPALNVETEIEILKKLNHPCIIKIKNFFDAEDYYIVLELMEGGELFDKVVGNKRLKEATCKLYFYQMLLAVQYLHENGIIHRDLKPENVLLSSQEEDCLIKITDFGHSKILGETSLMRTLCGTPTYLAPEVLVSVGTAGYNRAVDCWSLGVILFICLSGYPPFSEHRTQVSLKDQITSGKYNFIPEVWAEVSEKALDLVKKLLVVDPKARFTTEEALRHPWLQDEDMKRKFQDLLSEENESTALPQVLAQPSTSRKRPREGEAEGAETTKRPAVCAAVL
# [6] = molecular target: T2, Serine/threonine-protein kinase Nek3 (Homo sapiens); assay: Residual activity of NEK3 at 0.1 uM by microplate scintillation counting
# [7] = molecular target: Hepatocyte growth factor receptor (Homo sapiens) (UniProt P08581); assay: Residual activity of MET at 1 uM by microplate scintillation counting
# Chain of Hepatocyte growth factor receptor (Homo sapiens) (P08581 whole entry, the tested form may be a part): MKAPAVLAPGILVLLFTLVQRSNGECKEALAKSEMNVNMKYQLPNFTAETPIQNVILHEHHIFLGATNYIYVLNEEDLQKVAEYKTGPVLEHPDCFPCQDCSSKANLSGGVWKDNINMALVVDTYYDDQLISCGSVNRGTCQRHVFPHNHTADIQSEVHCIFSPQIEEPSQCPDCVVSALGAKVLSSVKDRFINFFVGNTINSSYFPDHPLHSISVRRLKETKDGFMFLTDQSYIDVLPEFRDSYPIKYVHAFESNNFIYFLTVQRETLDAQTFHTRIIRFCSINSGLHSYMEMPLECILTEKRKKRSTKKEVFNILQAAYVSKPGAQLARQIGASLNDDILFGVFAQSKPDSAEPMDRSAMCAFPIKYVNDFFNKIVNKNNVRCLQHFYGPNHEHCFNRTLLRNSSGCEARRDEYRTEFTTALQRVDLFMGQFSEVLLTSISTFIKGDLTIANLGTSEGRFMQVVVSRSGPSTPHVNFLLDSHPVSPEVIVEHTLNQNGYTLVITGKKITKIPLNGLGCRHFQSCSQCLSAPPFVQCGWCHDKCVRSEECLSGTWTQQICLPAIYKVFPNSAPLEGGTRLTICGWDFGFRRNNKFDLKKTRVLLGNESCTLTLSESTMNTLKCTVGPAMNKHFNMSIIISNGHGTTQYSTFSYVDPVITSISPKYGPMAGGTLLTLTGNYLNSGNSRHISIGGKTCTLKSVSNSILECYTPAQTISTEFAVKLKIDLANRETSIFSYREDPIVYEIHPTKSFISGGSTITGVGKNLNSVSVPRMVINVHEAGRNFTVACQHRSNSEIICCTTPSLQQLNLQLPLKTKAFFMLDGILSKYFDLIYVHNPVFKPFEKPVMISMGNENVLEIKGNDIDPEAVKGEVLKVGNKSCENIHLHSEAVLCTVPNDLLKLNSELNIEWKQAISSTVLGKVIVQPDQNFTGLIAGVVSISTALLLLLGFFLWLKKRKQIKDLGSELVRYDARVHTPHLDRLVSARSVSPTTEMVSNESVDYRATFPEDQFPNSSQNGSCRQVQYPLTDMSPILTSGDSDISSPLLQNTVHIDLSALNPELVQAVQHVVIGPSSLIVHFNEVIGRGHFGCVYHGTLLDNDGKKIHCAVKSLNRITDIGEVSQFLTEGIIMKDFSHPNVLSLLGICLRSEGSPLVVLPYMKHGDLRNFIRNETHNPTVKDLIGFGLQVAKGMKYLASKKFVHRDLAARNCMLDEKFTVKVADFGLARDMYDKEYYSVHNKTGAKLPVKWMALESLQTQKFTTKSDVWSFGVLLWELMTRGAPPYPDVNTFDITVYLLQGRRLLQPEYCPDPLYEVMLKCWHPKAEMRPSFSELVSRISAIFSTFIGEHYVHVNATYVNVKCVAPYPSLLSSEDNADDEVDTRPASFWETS
# [8] = molecular target: PAS domain-containing serine/threonine-protein kinase (Homo sapiens) (UniProt Q96RG2); assay: Residual activity of PASK at 10 uM by microplate scintillation counting
# [9] = molecular target: T3, NUAK family SNF1-like kinase 1 (Homo sapiens) (UniProt O60285); assay: Residual activity of ARK5 at 10 uM by microplate scintillation counting
# T3 sequence (whole entry): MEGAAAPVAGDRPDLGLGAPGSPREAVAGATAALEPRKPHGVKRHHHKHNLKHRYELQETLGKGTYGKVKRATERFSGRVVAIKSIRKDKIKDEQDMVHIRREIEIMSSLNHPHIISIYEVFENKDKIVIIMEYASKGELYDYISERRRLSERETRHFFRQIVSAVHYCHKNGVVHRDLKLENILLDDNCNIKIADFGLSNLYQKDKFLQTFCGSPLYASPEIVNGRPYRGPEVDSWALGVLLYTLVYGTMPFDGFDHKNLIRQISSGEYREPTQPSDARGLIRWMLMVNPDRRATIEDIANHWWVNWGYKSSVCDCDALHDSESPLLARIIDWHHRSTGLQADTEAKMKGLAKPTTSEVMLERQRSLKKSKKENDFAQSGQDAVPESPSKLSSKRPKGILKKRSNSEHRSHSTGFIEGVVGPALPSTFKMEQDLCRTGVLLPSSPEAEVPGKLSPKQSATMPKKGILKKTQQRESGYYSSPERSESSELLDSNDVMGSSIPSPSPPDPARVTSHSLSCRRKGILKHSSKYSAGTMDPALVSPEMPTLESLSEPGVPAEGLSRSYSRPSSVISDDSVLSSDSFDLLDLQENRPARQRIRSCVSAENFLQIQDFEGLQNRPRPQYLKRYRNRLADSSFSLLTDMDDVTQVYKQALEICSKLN
# [10] = molecular target: Ribosomal protein S6 kinase beta-2 (Homo sapiens) (UniProt Q9UBS0); assay: Residual activity of S6Kbeta at 0.1 uM by microplate scintillation counting
# Chain of Ribosomal protein S6 kinase beta-2 (Homo sapiens) (Q9UBS0 whole entry): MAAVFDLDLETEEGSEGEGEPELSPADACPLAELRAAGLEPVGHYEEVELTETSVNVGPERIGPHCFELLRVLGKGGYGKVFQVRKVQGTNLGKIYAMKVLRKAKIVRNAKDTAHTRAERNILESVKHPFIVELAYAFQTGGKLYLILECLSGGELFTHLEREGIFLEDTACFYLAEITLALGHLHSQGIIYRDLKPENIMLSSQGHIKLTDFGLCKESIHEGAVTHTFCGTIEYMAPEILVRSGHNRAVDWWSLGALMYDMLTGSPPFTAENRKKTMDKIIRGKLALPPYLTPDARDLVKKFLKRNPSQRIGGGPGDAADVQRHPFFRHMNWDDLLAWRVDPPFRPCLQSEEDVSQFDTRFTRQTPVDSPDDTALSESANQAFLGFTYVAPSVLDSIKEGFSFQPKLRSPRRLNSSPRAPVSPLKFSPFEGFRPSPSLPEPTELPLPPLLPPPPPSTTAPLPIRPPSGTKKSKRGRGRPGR
residual activity [1] [%],residual activity [2] [%],IC50 [3] [nM],residual activity [4] [%],residual activity [5] [%],residual activity [6] [%],residual activity [7] [%],residual activity [8] [%],residual activity [9] [%],residual activity [10] [%],Compound
113,102,121,153,91,98,59,96,127,42,COc1cc2c(Oc3ccc(-c4nc5ccccc5s4)cc3)ncnc2cc1OCCCN1CCN(C)CC1
114,103,190,112,92,93,53,79,139,55,COc1cc2c(Oc3ccc(-c4nc5ccccc5s4)cc3F)ncnc2cc1OCCCN1CCN(C)CC1
90,110,140,208,88,96,74,83,109,47,COc1cc2c(Oc3ccc(-c4nc5ccccc5s4)cc3)ncnc2cc1OCCCN1CCCC1
